From ChEMBL document CHEMBL3259575, “Evaluation of a large library of (thiazol-2-yl)hydrazones and analogues as histone acetyltransferase inhibitors: enzyme and cellular studies” (2014)
Activity calls are given as the source filed them. No cut-off for these calls is given here.

Experiments:
[1] = target: Histone acetyltransferase p300 (Homo sapiens) (UniProt Q09472); experiment: Inhibition of recombinant human p300 catalytic domain (1284 to 1673 aa) using histone H3 at 100 uM after 1 hr by radiochemical assay in presence of [acetyl-3H]-acetyl coenzyme A
[2] = target: Histone acetyltransferase p300 (Homo sapiens) (UniProt Q09472); experiment: Inhibition of recombinant human p300 catalytic domain (1284 to 1673 aa) using histone H3 at 200 uM after 1 hr by radiochemical assay in presence of [acetyl-3H]-acetyl coenzyme A
[3] = target: Histone acetyltransferase p300 (Homo sapiens) (UniProt Q09472); experiment: Inhibition of recombinant human p300 catalytic domain (1284 to 1673 aa) using histone H3 at 400 uM after 1 hr by radiochemical assay in presence of [acetyl-3H]-acetyl coenzyme A
[4] = target: Histone acetyltransferase KAT2B (Homo sapiens) (UniProt Q92831); experiment: Inhibition of recombinant human PCAF catalytic domain (492 to 658 aa) using histone H3 at 100 uM after 1 hr by radiochemical assay in presence of [acetyl-3H]-acetyl coenzyme A
U-937 [5] = experiment: Induction of apoptosis in human U937 cells at 100 uM after 30 hrs by FACS analysis relative to control in presence of CPTH6; assay type: functional, cell-based
U-937 [6] = experiment: Induction of apoptosis in human U937 cells at 100 uM after 30 hrs by FACS analysis relative to control; assay type: functional
Procedure, shortened: (§1)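 Cells cultured at 37 °C, 5% CO2 in RPMI-1640 plus 10% heat-inactivated FBS and antibiotics; treated 30 h; apoptosis read by FACS as the pre-G1 population, compared with untreated control.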

U-937 [7] = experiment: Induction of apoptosis in human U937 cells at 100 uM after 30 hrs by FACS analysis relative to control relative to CPTH6; assay type: functional
U-937 [8] = experiment: Induction of human U937 cell differentiation assessed as CD11c expression at 100 uM after 30 hrs by propidium iodide-based flow cytometry relative to control; assay type: functional
Procedure, shortened: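 U937 cells treated 30 h, then stained 1 h at 4 °C in dark with PE-conjugated anti-CD11c (mouse IgG1-PE isotype for controls), washed, resuspended in PBS with propidium iodide; flow cytometry, CD11c-positive percentage after subtracting PI-positive dead cells, versus control.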

HCT-116 [9] = experiment: Induction of apoptosis in human HCT116 cells at 100 uM after 30 hrs by FACS analysis relative to control; assay type: functional; procedure, shortened: as §1
HCT-116 [10] = experiment: Cell cycle arrest at G1 phase in human HCT116 cells at 100 uM after 30 hrs by propidium iodide-based flow cytometry relative to control; assay type: functional
Procedure, shortened: (§2)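 Cells kept at 37 °C, 5% CO2 in RPMI-1640 with 10% heat-inactivated FBS, penicillin, streptomycin, L-glutamine, amphotericin B; plated at 2 × 10^5 cells/mL, exposed 30 h, then suspended in PBS with 0.1% sodium citrate, 0.1% NP40 and propidium iodide; 30 min room temperature in dark; flow cytometry, cell-cycle phase distribution versus untreated control.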

U-937 [11] = experiment: Cell cycle arrest at G1 phase in human U937 cells at 100 uM after 30 hrs by propidium iodide-based flow cytometry relative to control; assay type: functional; procedure, shortened: as §2
U-937 [12] = experiment: Cell cycle arrest in human U937 cells assessed as reduction in cells at S phase at 100 uM after 30 hrs by propidium iodide-based flow cytometry relative to control; assay type: functional; procedure, shortened: as §2

Sequence of Histone acetyltransferase p300 (Homo sapiens) (Q09472 whole entry, the tested form may be a part): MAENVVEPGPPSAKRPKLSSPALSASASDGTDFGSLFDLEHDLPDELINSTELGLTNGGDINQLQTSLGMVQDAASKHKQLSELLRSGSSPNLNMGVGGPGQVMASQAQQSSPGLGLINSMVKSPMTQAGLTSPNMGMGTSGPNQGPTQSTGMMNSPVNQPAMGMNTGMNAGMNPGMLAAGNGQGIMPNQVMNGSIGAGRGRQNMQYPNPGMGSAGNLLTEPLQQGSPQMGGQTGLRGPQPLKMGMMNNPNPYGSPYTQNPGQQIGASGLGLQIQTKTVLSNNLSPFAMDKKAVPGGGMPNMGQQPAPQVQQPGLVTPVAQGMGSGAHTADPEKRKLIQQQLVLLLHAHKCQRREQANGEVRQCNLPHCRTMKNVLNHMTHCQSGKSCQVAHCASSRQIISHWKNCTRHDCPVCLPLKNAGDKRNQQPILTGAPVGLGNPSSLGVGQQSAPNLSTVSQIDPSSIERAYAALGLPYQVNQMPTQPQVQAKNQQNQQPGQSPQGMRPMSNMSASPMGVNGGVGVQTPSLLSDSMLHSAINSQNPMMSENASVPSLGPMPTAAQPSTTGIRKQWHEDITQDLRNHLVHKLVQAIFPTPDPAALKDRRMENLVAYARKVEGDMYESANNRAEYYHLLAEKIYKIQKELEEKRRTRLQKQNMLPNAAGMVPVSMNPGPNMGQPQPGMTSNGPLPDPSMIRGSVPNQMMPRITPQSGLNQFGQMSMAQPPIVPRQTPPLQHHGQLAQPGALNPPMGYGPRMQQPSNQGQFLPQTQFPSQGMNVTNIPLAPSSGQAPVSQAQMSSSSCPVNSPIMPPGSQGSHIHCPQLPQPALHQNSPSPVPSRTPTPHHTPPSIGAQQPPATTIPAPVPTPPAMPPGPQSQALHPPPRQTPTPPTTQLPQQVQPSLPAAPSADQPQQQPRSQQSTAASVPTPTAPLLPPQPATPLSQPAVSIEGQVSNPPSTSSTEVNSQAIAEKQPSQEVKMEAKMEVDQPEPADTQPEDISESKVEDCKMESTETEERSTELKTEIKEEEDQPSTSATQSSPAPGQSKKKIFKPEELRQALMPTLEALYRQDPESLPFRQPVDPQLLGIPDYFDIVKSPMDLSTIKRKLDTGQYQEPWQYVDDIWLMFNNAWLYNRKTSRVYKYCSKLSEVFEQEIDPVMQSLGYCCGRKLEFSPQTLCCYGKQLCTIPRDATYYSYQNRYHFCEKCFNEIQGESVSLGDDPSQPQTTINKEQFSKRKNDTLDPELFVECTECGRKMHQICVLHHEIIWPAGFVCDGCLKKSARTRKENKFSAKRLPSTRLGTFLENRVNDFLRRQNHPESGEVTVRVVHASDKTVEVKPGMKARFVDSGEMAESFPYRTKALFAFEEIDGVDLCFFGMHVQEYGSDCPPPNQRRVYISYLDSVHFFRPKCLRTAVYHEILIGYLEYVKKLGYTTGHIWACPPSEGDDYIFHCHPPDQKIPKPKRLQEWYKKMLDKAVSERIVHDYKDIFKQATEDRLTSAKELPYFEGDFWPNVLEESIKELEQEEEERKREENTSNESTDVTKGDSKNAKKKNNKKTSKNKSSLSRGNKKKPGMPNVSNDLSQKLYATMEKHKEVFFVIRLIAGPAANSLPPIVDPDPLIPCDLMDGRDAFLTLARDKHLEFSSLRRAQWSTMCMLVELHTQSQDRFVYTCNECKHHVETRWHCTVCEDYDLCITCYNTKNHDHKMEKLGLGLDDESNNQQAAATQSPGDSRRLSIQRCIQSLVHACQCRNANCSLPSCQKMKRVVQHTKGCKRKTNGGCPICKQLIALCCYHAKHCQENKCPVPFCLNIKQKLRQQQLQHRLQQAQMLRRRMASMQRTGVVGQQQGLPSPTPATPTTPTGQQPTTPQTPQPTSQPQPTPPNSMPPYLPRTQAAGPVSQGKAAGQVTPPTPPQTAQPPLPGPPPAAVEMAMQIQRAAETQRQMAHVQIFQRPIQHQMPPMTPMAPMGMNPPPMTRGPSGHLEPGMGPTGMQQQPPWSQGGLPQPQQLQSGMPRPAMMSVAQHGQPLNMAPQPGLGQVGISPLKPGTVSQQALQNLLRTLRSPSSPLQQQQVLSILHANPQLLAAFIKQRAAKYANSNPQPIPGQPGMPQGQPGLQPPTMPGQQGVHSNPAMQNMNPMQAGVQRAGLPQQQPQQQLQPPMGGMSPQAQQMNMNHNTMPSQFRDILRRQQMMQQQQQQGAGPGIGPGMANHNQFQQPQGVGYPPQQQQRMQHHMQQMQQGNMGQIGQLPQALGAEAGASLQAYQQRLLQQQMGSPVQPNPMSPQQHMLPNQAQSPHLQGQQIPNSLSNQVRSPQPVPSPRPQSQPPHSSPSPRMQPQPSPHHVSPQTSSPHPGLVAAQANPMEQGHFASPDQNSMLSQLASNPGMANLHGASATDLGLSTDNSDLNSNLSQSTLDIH
Sequence of Histone acetyltransferase KAT2B (Homo sapiens) (Q92831 whole entry, looked up, the tested form may be a part): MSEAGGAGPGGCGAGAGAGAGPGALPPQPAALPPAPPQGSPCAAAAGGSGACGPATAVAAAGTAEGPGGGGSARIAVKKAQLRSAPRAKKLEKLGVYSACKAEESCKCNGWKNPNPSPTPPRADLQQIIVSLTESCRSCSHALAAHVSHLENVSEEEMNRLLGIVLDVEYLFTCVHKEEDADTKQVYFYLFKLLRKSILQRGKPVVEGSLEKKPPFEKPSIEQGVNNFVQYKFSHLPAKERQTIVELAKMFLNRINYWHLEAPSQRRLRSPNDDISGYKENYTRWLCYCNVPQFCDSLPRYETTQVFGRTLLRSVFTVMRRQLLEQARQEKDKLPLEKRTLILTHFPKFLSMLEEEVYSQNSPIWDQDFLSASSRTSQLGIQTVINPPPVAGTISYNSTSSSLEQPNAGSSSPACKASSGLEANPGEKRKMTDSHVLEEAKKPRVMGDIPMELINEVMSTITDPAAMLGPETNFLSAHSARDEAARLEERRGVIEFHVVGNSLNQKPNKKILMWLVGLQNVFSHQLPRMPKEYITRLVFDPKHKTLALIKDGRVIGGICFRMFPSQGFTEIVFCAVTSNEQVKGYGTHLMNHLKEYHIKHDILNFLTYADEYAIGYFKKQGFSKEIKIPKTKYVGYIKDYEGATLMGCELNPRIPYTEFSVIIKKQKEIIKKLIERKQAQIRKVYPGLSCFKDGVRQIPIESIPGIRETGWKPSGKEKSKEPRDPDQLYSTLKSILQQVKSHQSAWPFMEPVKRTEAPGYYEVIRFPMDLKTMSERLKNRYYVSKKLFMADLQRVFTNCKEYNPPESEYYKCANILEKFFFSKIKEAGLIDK

## C/C(=N/Nc1nc(-c2ccc(Cl)cc2)cs1)c1cc2ccccc2oc1=O
[1]
  inhibition: 62%
[2]
  inhibition: 86%
[3]
  inhibition: 97%
[4]
  inhibition: 11%
U-937 [5]
  Activity: Active
U-937 [6]
  Activity: 44%
U-937 [7]
  fold change (FC): 1.5
U-937 [8]
  Activity: Active
HCT-116 [9]
  Activity: 10%

## CC(C)=NNc1nc(-c2cccc([N+](=O)[O-])c2)cs1
[1]
  inhibition: 33%
[2]
  inhibition: 54%
[3]
  inhibition: 76%
[4]
  inhibition: 7%
HCT-116 [10]
  Activity: Active
HCT-116 [9]
  Activity: 10%

## CC1CC/C(=N/Nc2nc(-c3cc4ccccc4oc3=O)cs2)C1 (stereo not drawn)
[1]
  inhibition: 41%
[2]
  inhibition: 52%
[3]
  inhibition: 69%
[4]
  inhibition: 13%
HCT-116 [10]
  Activity: Active

## Clc1ccc(-c2csc(N/N=C\c3c[nH]c4ccccc34)n2)cc1
[1]
  inhibition: 61%
[2]
  inhibition: 79%
[3]
  inhibition: 97%
[4]
  inhibition: 0%
U-937 [5]
  Activity: Active
U-937 [6]
  Activity: 44%
U-937 [7]
  fold change (FC): 1.5
U-937 [8]
  Activity: Active
HCT-116 [9]
  Activity: 10%

## Fc1ccc(-c2csc(NN=C3CCCC3)n2)cc1
[1]
  inhibition: 35%
[2]
  inhibition: 62%
[3]
  inhibition: 91%
[4]
  inhibition: 12%
U-937 [5]
  Activity: Active
U-937 [11]
  Activity: Active
U-937 [12]
  Activity: Active
HCT-116 [10]
  Activity: Active
U-937 [6]
  Activity: 44%
U-937 [7]
  fold change (FC): 1.5
U-937 [8]
  Activity: Active
HCT-116 [9]
  Activity: 10%

## C/C(=N/Nc1nc(-c2ccc(Cl)cc2)cs1)c1ccccn1
[1]
  inhibition: 51%
[2]
  inhibition: 69%
[3]
  inhibition: 87%
[4]
  inhibition: 10%
U-937 [11]
  Activity: Active
U-937 [12]
  Activity: Active
U-937 [8]
  Activity: Active
